Tests used:
[1] = species: Homo sapiens; test: Selectivity index, ratio of IC50 for human recombinant microsomal MAO- A expressed in baculovirus infected BTI-TN-5B1- 4 cells using p-tyramine as substrate to IC50 for human recombinant microsomal MAO- B expressed in baculovirus infected BTI-TN-5B1- 4 cells using p-tyramine as substrate by horse radish peroxidase/Amplex red reagent based fluorescence assay
Procedure, shortened: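 Recombinant hMAO-A (1.1 µg) or hMAO-B (7.5 µg) preincubated with inhibitor over a concentration range for 30 min at 37 °C in 0.05 M sodium phosphate, pH 7.4. Reaction started with 1 mM p-tyramine, 200 µM Amplex Red and 1 U/mL HRP (final concentrations). H₂O₂ was read by fluorescence (ex 545/em 590 nm) after 30 min dark incubation. Background without enzyme was subtracted; vehicle served as control.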

[2] = biological target: T1, Amine oxidase [flavin-containing] B (Homo sapiens, UniProt P27338); test: (§1) Inhibition of human recombinant microsomal MAO-B expressed in baculovirus infected BTI-TN-5B1-4 cells assessed as reduction in production of H202 using p-tyramine as substrate incubated for 30 mins followed by substrate addition by horse radish peroxidase/Amplex red reagent based fluorescence assay; format: cell-based
T1 sequence (P27338 whole entry): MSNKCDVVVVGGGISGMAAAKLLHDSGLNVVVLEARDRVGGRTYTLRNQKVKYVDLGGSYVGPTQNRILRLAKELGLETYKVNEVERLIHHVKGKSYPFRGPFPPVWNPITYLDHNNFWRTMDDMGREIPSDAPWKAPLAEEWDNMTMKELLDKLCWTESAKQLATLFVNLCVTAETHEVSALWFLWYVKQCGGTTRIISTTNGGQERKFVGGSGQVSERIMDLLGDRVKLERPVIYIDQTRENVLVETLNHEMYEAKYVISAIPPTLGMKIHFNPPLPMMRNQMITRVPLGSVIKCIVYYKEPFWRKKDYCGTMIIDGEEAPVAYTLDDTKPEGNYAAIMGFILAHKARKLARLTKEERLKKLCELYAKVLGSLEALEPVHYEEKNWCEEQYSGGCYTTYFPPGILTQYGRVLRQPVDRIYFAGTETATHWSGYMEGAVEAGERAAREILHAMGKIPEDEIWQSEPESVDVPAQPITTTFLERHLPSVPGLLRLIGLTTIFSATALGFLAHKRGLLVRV

[3] = biological target: Acetylcholinesterase (Electrophorus electricus, UniProt O42275); test: Inhibition of electric eel AChE assessed as reduction in production of H202 using acetylcholine as substrate incubated for 15 mins followed by substrate addition by horse radish peroxidase/Amplex red reagent based fluorescence assay
Sequence of Acetylcholinesterase (O42275 whole entry): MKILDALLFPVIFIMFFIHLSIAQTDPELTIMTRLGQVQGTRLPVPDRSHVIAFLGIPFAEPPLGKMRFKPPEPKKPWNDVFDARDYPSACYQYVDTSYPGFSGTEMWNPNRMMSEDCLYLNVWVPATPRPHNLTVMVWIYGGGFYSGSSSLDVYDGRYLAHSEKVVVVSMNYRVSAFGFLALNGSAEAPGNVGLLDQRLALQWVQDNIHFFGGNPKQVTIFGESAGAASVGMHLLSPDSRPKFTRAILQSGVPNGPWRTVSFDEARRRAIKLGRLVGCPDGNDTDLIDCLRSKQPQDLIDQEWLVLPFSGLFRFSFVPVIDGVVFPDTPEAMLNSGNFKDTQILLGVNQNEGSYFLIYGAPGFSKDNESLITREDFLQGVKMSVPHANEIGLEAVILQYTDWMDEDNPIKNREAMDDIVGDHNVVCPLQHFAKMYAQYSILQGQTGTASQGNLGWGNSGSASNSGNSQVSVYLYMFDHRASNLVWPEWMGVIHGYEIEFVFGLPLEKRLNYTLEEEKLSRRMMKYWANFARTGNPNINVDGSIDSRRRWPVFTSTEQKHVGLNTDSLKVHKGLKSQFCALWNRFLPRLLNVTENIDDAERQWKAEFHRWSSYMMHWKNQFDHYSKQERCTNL

[4] = biological target: T2, Amine oxidase [flavin-containing] A (Homo sapiens, UniProt P21397); test: as §1, with “MAO- A” for “MAO-B”, “BTI-TN-5B1- 4” for “BTI-TN-5B1-4”, “H202 at 50 uM” for “H202”; conditions: 0.5 h
T2 sequence (P21397 whole entry): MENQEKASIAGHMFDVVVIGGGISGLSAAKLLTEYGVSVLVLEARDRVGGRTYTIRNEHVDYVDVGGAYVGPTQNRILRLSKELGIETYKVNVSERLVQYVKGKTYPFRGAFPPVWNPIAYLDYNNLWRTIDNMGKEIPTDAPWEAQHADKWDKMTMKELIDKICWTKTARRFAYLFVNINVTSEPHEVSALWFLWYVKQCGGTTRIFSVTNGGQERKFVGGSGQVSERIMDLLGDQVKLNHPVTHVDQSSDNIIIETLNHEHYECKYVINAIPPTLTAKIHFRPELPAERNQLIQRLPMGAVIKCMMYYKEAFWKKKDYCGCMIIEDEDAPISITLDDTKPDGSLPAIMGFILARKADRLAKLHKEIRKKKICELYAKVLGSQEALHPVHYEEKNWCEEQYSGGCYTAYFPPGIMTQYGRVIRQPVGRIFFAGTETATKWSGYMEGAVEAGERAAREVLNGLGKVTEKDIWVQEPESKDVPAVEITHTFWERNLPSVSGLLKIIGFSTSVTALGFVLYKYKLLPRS
Procedure, shortened: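 Recombinant hMAO-A (1.1 µg protein) preincubated 30 min at 37 °C with test compound in 0.05 M sodium phosphate, pH 7.4. Reaction started with (final) 200 µM Amplex Red, 1 U/mL HRP and 1 mM p-tyramine. After 30 min in the dark, H2O2 read by fluorescence (ex 545/em 590 nm) at 37 °C. Background without enzyme subtracted; vehicle control.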

[5] = biological target: T2, Amine oxidase [flavin-containing] A; test: Inhibition of human recombinant microsomal MAO-A expressed in baculovirus infected BTI-TN-5B1-4 cells assessed as reduction in production of H202 using p-tyramine as substrate incubated for 30 mins followed by substrate addition by horse radish peroxidase/Amplex red reagent based fluorescence assay; format: cell-based

SMILES | Ratio IC50 [1] | IC50 [2] | IC50 [3] | inhibition at 50 µM [4] | IC50 ([5]; bti-tn-5b1-4) | IC50 ([5]; read-out: IC50)
C#CCOc1ccc(-c2cc(-c3ccc(OCC#C)c(OCC)c3)nc(N)n2)cc1 | > 4 | 14 µM | 7.05 µM | < 50% | Not Active | –
C#CCOc1cccc(-c2cc(-c3cccc(OCC#C)c3)nc(-c3ccccc3)n2)c1 | > 3 | 23.4 µM | 6.73 µM | < 50% | Not Active | –
C#CCOc1ccc(-c2cc(-c3cccc(OCC#C)c3)nc(C)n2)cc1 | 2.6 | 8.09 µM | 5.88 µM | – | – | 21.1 µM
C#CCOc1ccc(-c2cc(-c3cccc(OCC#C)c3)nc(-c3ccccc3)n2)cc1 | 1.5 | 17.7 µM | 4.39 µM | – | – | 25.8 µM
C#CCOc1ccc(-c2cc(-c3ccc(OCC#C)c(OC)c3)nc(-c3ccccc3)n2)cc1 | 1.6 | 15.7 µM | 6.99 µM | – | – | 24.9 µM
C#CCOc1ccc(-c2cc(-c3ccc(OCC#C)c(OCC)c3)nc(C)n2)cc1 | > 5 | 11 µM | 6.38 µM | < 50% | Not Active | –
C#CCOc1ccc(-c2cc(-c3ccccc3OCC#C)nc(N)n2)cc1 | 1.3 | 22.1 µM | 1.81 µM | – | – | 28.6 µM
C#CCOc1ccc(-c2cc(-c3ccc(OCC#C)c(OC)c3)nc(N)n2)cc1 | > 3 | 20 µM | 4.58 µM | < 50% | Not Active | –
C#CCOc1ccccc1-c1cc(-c2ccccc2OCC#C)nc(-c2ccccc2)n1 | > 4 | 13.8 µM | 8.12 µM | < 50% | Not Active | –
C#CCOc1ccc(-c2cc(-c3ccccc3OCC#C)nc(C)n2)cc1 | 1.3 | 18.1 µM | 2.56 µM | – | – | 23.2 µM
